Laboratory results as given in ChEMBL document CHEMBL1139362, “Discovery of human macrophage migration inhibitory factor (MIF)-CD74 antagonists via virtual screening” (J Med Chem, 2009).
The source made the active and inactive calls. No cut-off for these calls is given here.

Assays:
[1] = target: T1, Macrophage migration inhibitory factor (Homo sapiens) (UniProt P14174); assay: (§1) Inhibition of human recombinant MIF tautomerase
T1 sequence (whole entry): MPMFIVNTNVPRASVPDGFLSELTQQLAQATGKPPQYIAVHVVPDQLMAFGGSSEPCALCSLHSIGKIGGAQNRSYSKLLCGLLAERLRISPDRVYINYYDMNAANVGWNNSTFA

[2] = target: T2, MIF/CD74 (Macrophage migration inhibitory factor and HLA-DR antigens-associated invariant chain) (Homo sapiens, UniProt P04233+P14174); assay: (§2) Inhibition of human MIF-CD74 binding; type: protein assay
T2 sequence (P14174 whole entry): T1 sequence (whole entry)
T2 sequence (P04233 whole entry): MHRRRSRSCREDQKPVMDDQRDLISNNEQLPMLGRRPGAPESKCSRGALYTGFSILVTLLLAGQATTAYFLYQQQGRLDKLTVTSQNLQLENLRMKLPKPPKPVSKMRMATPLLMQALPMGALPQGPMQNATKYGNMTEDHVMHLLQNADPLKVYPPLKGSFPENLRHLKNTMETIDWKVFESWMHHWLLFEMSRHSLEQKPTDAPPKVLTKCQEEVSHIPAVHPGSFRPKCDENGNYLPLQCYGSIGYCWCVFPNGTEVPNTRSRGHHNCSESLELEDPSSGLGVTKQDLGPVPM
How it was run: (§3)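 Compounds pre-incubated 30 min at room temperature with biotinylated recombinant human MIF (2 ng/µl), then added to wells overnight at 4 °C. Bound MIF detected with streptavidin-alkaline phosphatase and p-nitrophenyl phosphate, A405 expressed as percent of MIF-alone wells. 10–12 concentrations spanning ~500-fold; at least three independent assays.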

[3] = target: T3, MIF/CD74 (Macrophage migration inhibitory factor and HLA-DR antigens-associated invariant chain) (Homo sapiens) (UniProt P14174+P04233); assay: as §2; type: protein assay; how it was run: as §3
[4] = target: T1, Macrophage migration inhibitory factor (Homo sapiens); assay: Inhibition of human recombinant MIF tautomerase at 10 uM; set-up: scale not given: the % may be the effect or the level left
[5] = target: T4, Macrophage migration inhibitory factor (Homo sapiens, UniProt P14174); assay: as §1
T4 sequence (P14174 whole entry): T1 sequence (whole entry)

[6] = target: T3, MIF/CD74 (Macrophage migration inhibitory factor and HLA-DR antigens-associated invariant chain) (Homo sapiens); assay: Inhibition of human MIF-CD74 binding at 10 uM; type: protein assay; set-up: scale not given: the % may be the effect or the level left

Row | IC50 [2] | Activity [3] | SMILES | other results
1 | 250 µM | – | O=C(O)c1cc(-n2cnnc2)ccc1Cl | Activity [1]: inactive
2 | – | inactive | Cc1ccc(-n2cnc3ccccc3c2=O)cc1Cl | –
3 | – | inactive | CC(OC(=O)c1ccc(-c2ccc(O)cc2)cc1)C(=O)NCc1ccccc1 (stereo not given) | –
4 | 900 µM | – | Oc1ccc2c(c1)oc1ccccc12 | Activity [4]: 38%
5 | 250 µM | – | O=c1[nH]nc(-c2cccs2)cc1Cc1ccc(Cl)c(Cl)c1 | IC50 [5]: 430 µM
6 | – | inactive | O=C(Nc1cccc2ccccc12)C(=O)c1c[nH]c2ccccc12 | –
7 | 2.5 µM | – | Oc1c(C(Nc2cccc(F)c2)c2ccccn2)ccc2cccnc12 (stereo not given) | IC50 [5]: 530 µM
8 | – | inactive | Cc1cc(C)c2ccc(C3=C(O)c4ccccc4C3=O)nc2c1O | –
9 | – | inactive | OCc1nc2ccccc2n1Cc1ccc2ccccc2c1 | –
10 | – | inactive | Ic1cc(-c2ccccc2)ncn1 | –
11 | – | – | COC(=O)C[C@H]1CC(c2ccc(O)cc2)=NO1 (racemic) | Activity [6]: 40%; Activity [1]: inactive
12 | – | inactive | CCOc1cc(/C=C2\Oc3cc(O)ccc3C2=O)ccc1O | –
13 | – | inactive | N#C/C(=C\c1ccc(-c2ccccc2)cc1)c1ccccn1 | –
14 | 1500 µM | – | O=C(O)COc1ccc2occ(C(=O)c3ccccc3)c2c1 | IC50 [5]: 980 µM
15 | – | inactive | O=C(O)c1cccc(-n2ccnc2)c1 | –
16 | 65 µM | – | Oc1csc(Cc2nc(-c3ccc(-c4ccccc4)cc3)cs2)n1 | IC50 [5]: 300 µM
17 | – | inactive | O=c1c2ccc(F)cc2sn1-c1ccc(Cl)cc1 | –
18 | – | inactive | O=c1oc2c(O)c(O)ccc2cc1-c1nc2ccccc2s1 | –
19 | – | – | CC(C)(C)OC(=O)C[C@H]1CC(c2ccc(O)c(F)c2)=NO1 (racemic) | IC50 [5]: 0.55 µM
20 | – | inactive | CC(=O)Nc1cccc2ccc(-c3cnc4ccccc4c3)nc12 | –
21 | 15 µM | – | O=C(O)c1cccc(-c2cc[nH]n2)c1 | Activity [4]: 30%
22 | 2.5 µM | – | CC(=O)Oc1ccc2nc(-c3cc4ccccc4o3)oc(=O)c2c1 | –
23 | 4 µM | – | O=C(c1cc2ccccc2o1)N1CCc2ccccc21 | –
24 | 550 µM | – | O=C(O)c1cc(-n2cnnn2)ccc1O | Activity [1]: inactive

Row | SMILES | IC50 [2] | Activity [3] | other results
25 | Oc1ccc(/C=C/c2ccc3cccc(O)c3n2)cc1 | 8 µM | – | Activity [4]: 40%
